Hits are enriched below; roughly 1.1% of the tested compounds scored in any of these assays.
SKN-1 block = blocks SKN-1 activity in C. elegans; inhibition, % at 21.8 µM; C. elegans VP596 Pgst-4::GFP/RFP ratio, acrylamide-induced, 24 h; AID 624304; actives 0.49% (n = 360,000);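 active means interference check ratio from 0.5 to 1.5 plus GFP to RFP signal ratio inhibition reaching or exceeding a fixed threshold, cut at about 30% in these data, passing the limit was not always enough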
MT1-MMP act inh = inhibitors of human MT1-MMP activation; GFP/RFP ratio change, % at 20 µM; actives 0.061% (n = 360,000); P50281; HT1080 RFP-PRO-GFP cells, GFP/RFP ratio fluorescence, overnight; percent of plate control window, DMSO zero;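 active means GFP/RFP ratio change of at least 30% with cell ATP level not reduced by more than half and red fluorescence within 50% of control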
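system = RFP-PRO-GFP reporter HT1080 cells | dosing = 20 µM single dose, 1% DMSO | timing = overnight cell settling, then overnight compound exposure, 37 °C, 5% CO2 | read-out basis = GFP/RFP fluorescence ratio | controls = DMSO and RFP-L50D-GFP cell wells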
TbMetRS inhib = Trypanosoma brucei MetRS inhibition. purified T. brucei MetRS, ATP depletion, Kinase-Glo luminescence. inhibition, % at 11.9 µM. actives 0.4% (n = 360,000);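 active means inhibition above a per-plate cutoff of the control wells' mean inhibition plus 3 SD, cut at about 5.5% in these data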
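assay system = parasite MetRS enzyme | timing = 15 min preincubation, 2 h reaction, all 25 °C | evaluation = percent inhibition relative to median high and low control wells | medium = HEPES buffer containing pyrophosphatase, BSA, spermine, DTT | compound = single dose, 11.9 µM final nominal, 0.9% final DMSO | detection = Kinase-Glo luminescence, ATP depletion format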
GC-A act = GC-A (human) enzyme activation; HEK293 GC-A cells, cGMP TR-FRET, EC30 ANP; 0% at EC30 ANP, 100% saturating ANP; activation, % at 10 µM; actives 0.14% (n = 370,000); in the data active means activation above about 40%
A1 inh = inhibitors of the anti-apoptotic protein A1, read as caspase activation. MEF A1-2A-BIM cells, Caspase-Glo 3/7 luminescence, 3 h; percent of clofoctol response, vehicle zero. caspase activation, % (test concentration not listed). actives 0.066% (n = 330,000). AID 2462;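 active means over half of replicate activation scores above 10%, or exactly half above 10 with the replicate mean above 10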
GC-B act = GC-B (human) receptor activation; P20594; HEK293-GC-B cells, CNP EC30, cGMP TR-FRET; 0% at EC30 CNP, 100% saturating CNP; activation, % at 10 µM; actives 0.11% (n = 370,000);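 active means activation at 10 µM reaching about 35% in either raw or pattern-adjusted values, limit read from the data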
Hits are given with their value; n = inactive; u = inconclusive; x = not tested or not shown; ! = repeats disagree.

SMILES	SKN-1 block	MT1-MMP act inh	TbMetRS inhib	GC-A act	A1 inh	GC-B act
CN1C(=O)/C(=C/C=C2\SCCN2C)N(C)C1=S	47	n	n	n	x	n
CCCOc1ccc(/C=C2/C(=O)ON=C2C)cc1Cl	n	n	n	45	n	n
Brc1cccc(OCCSc2ncccn2)c1	50	n	n	n	n	n
CCCC(=O)Nc1sc2c(c1C#N)CC(C)(C)NC2(C)C	n	n	n	n	n	n
COc1ccc(OCC(=O)Sc2ccc(C)cc2)cc1	43	n	n	n	n	n
COc1ccc(-c2cc(-c3ccccc3)n[nH]2)c(O)c1	35	n	n	n	n	n
COc1ccc(NC(=O)c2cccc(OC(F)F)c2)cc1Cl	n	n	n	n	n	n
Cc1ccc2c(c1)C(CS(=O)(=O)NCc1ccccc1)NC2 (stereo not drawn)	x	x	x	n	x	n
CCOc1ccc(-n2cc(C(=O)Nc3cccc(C)n3)c3cc(OC)c(OC)cc3c2=O)cc1	n	n	n	n	n	36
CC(C)c1cc(C(C)C)c(S(=O)(=O)N2CCC(c3cn4ccccc4n3)CC2)c(C(C)C)c1	x	x	x	n	x	n
C#Cc1cccc(Nc2nc(NCCOC)nc3ccsc23)c1	n	n	n	n	x	37.4
COC(=O)CSc1nnc(SCc2ccc(OC)cc2)s1	39.3	n	n	n	n	n
O=C([C@@H]1C[C@H]1c1ccccc1)N1CC[C@H]2[C@H](CCCN2Cc2ccccc2)C1	x	x	x	n	x	n
COC(=O)c1oc2ccccc2c1-n1cccc1	n	n	n	n	n	n
NS(=O)(=O)c1ccc(N/N=C/c2cn(-c3ccccc3)nc2-c2ccccc2)c([N+](=O)[O-])c1	n	n	n	n	5.8	n
Brc1ccc(OCc2cn3ccccc3n2)cc1	48	n	n	n	n	n
O=C(C(=Cc1ccc(F)cc1)c1ccccc1)c1ccc(O)cc1	n	n	n	68	x	n
CSC(SC)=C(C#N)C(=O)c1ccccc1	n	n	n	n	6.7	n
Cc1cc2ccccc2n1CCNC(=O)C(C)C	53	n	n	n	n	n
C[C@H]1[C@@H](OC(=O)Nc2cc(Cl)ccc2Cl)CC[C@@]23CCCN2C(=O)CCC[C@@H]13	x	x	x	n	x	n
Cc1cc(Cl)ccc1OCC(=O)OCC(=O)c1c(N)n(C)c(=O)n(C)c1=O	n	n	n	n	16	n
CC(C)CN1C(=O)C[C@@]2(C(=O)N(C)c3ccc(NS(=O)(=O)C4CC4)cc32)C1c1ccccc1 (stereo partly drawn)	x	x	x	n	x	n
O=C(CSc1nc2ccccc2o1)c1ccccc1	n	n	n	n	n	n
COc1ccc(N=Cc2cc(Cc3ccccc3Cl)cc([N+](=O)[O-])c2O)cc1OC	38	n	n	x	n	x
Fc1cccc(CNC2CCC23CCC(c2ccccc2)CC3)c1 (stereo not drawn)	x	x	x	n	x	n
SMILES	SKN-1 block	MT1-MMP act inh	TbMetRS inhib	GC-A act	A1 inh	GC-B act
Cc1ccc(OCCOc2ccc(Cl)cc2Cl)c(Br)n1	x	x	x	n	x	n
O=C(/C=C/Nc1ccc(F)c(F)c1)c1cccs1	43.7	n	n	n	n	n
COc1ccc(-n2c(COc3ccc(C)cc3)nnc2SCC(=O)Nc2ccc(S(=O)(=O)Nc3cc(C)nc(C)n3)cc2)cc1	x	x	x	n	x	n
O=c1cc[nH]c2cccc(Cc3ccccc3)c12	n	n	21	n	n	n
O=S1(=O)c2c(NCc3ccco3)cccc2Oc2ccccc2CN1Cc1cn(Cc2ccc(F)cc2)nn1	x	x	x	n	x	n
COn1c(-c2ccc(Cl)cc2)nc2ccc(Cl)cc21	87	n	n	n	n	n
CSc1ccc(-c2nnn(Cc3ccc(Br)cc3)n2)cc1	36	n	n	n	n	n
C[C@H]1[C@@H](NC(=O)c2ccc(C(C)(C)C)cc2)CC[C@@]23CCCN2C(=O)CCC[C@@H]13	x	x	x	n	x	n
Fc1ccc(-c2nnn(Cc3nc4ccccc4s3)n2)cc1	37	n	n	n	n	n
Oc1ccc(-c2nc3ncccn3c2Nc2ccc3c(c2)OCCO3)cc1	n	n	n	n	n	n
COc1ccc(C(=O)Nc2ccc3ccccc3c2)c(OC)c1	n	n	n	n	n	n
Clc1ccc(OCCCCSc2ncccn2)cc1	91	n	n	n	n	n
COC(=O)c1c(NC(=O)Cc2cccs2)sc2c1CCC(C)C2 (stereo not drawn)	n	n	n	n	n	n
N/C(=N\OC(=O)Cc1cccs1)c1ccc(Br)cc1	61	n	n	n	n	n
CCN(c1ccccc1)c1nc2ccsc2c(=O)s1	n	n	n	n	n	n
COc1ccc2c(c1)CN1CN(Cc3ccc(F)cc3)S(=O)(=O)CC21 (stereo not drawn)	x	x	x	n	x	n
O=S(=O)(c1cccc2c(S(=O)(=O)N3CCCC3)cccc12)N1CCCC1	36.4	n	n	n	n	n
CCS(=O)(=O)c1ncc(Cl)c(C(=O)Nc2ccc(C)cc2)n1	n	n	n	n	u	n
O=C(CSc1nnc(COc2cccc3ccccc23)o1)N1c2ccccc2CCc2ccccc21	45	n	n	n	n	n
CNc1cccc2c1C(=O)c1ccccc1C2=O	45	n	n	n	n	n
C=CCN1[C@@H](C)COc2cc(F)ccc2S1(=O)=O	x	x	x	n	x	n
COC(=O)C[C@H]1CC[C@H]2[C@H](COc3ccc(NS(=O)(=O)c4ccccc4C)cc3C(=O)N2C)O1	x	x	x	n	x	n
CCOc1cc(CNCCSc2nnnn2C)cc(Br)c1OCc1ccccc1F	39	n	n	n	n	n
COC(=O)c1ccc2c(=O)n(Cc3ccco3)c(SCC(=O)Nc3ccc(C)c(Cl)c3)nc2c1	n	n	n	n	17	n
Cc1cc(NC(=O)c2ccc(NS(=O)(=O)c3ccc(F)cc3)cc2)no1	x	x	x	n	x	n
COc1ccc(-c2nn(-c3ccccc3)cc2/C=C/C(=O)OCC(=O)Nc2ccccc2C#N)cc1	n	n	n	n	24	n
CCC[C@@H](/C=C/C(=O)OC(C)(C)C)Sc1ccccc1OC	x	x	x	n	x	n

Screening data: PubChem BioAssay, several laboratories
